# Measurements: article PMC6516474 (Journal of the American Chemical Society, 2019)
# Like-named read-outs stand apart in the source and are kept apart here. Starred links: 1 amine or outer side, 2 acyl side, 3 side chain; linkers in the order of their positions; H or OH if unused. Positions of bridges follow the written chain, without caps; N, C: chain ends. Non-standard residues stand in square brackets, D forms with d. Residues, ends and D or L forms follow the SMILES beside them. Chains are numbered I, II in the order given. Actinocin(9to1) = Cc1c2oc3c(C)ccc(C(=O)[*:1])c3nc-2c(C(=O)[*:2])c(N)c1=O; NMeV = CN[C@H](C(=O)O)C(C)C; Sar = CNCC(=O)O
# Tests used:
# NIH-3T3 = test: AlamarBlue proliferation assay, NIH-3T3; type: cell-based, mouse; settings: for toxicity against NIH-3T3: 3 µM; for toxicity to NIH-3T3: growth inhibition screen at 1 and 3 µM; for EC50: read-out: EC50 NIH-3T3, NIH-3T3, inherently-insensitive line
# caspase-3 activation = test: Immunofluorescence apoptosis, NIH-3T3; type: cell-based, mouse; settings: NIH-3T3, 24 h; 79a 0.111 µM, 92 0.038 µM, 97 0.042 µM; mitomycin C as validation
# γ-H2AX [1] = test: Immunofluorescence DNA-damage response, HeLa; type: cell-based, human; settings: 24 h, 79a 0.015 µM, 92 0.012 µM
# caspase-3 = test: Immunofluorescence apoptosis, HeLa; type: cell-based, human; settings: 24 h, 79a 0.015 µM, 92 0.012 µM
# MDA-MB-231 = test: Proliferation EC50, MDA-MB-231; type: cell-based, human; settings: for EC50: read-out: EC50 MDA-MB-231, MDA-MB-231; for fold more potent than 79a: MDA-MB-231, EC50 comparison
# cancer cell lines = test: Broad anticancer activity over cancer cell lines; type: cell-based; settings: range over cancer cell lines
# [2] = test system: MEFs (a mouse embryonic fibroblast line); test: Toxicity against MEF; type: cell-based; settings: 3 µM
# γ-H2AX [3] = test: Immunofluorescence DNA-damage response, NIH-3T3; type: cell-based, mouse; settings: NIH-3T3, 24 h; 79a 0.111 µM, 92 0.038 µM, 97 0.042 µM; mitomycin C as validation
# HEK293T = test: AlamarBlue proliferation assay, HEK293T; type: cell-based; settings: for fold more potent than 81 and digoxin 82: EC50 comparison
# [4] = test system: HFF1 (a human fibroblast line); test: Toxicity against HFF1; type: cell-based
# [5] = test system: HEK293T, HeLa, Cos7, Raji, NIH-3T3; test: AlamarBlue proliferation screen over a cell line panel; type: cell-based; settings: 2 days
# Procedure, shortened: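 Panel includes Raji (human Burkitt's lymphoma, grown in suspension) and NIH-3T3 (non-transformed mouse fibroblast) alongside adherent lines. Test compounds were screened at 2 µM and 0.6 µM, and proliferation was read by AlamarBlue over 2 days. The assay was validated by comparing normalized AlamarBlue signal averages of DMSO-treated cells with those of cells given 2 µg/ml puromycin (Z′ factor calculated).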
# HEPG2 = test: Proliferation EC50, HEPG2; type: cell-based, human; settings: HEPG2, EC50 comparison
# [6] = test system: HF-II-E (a hepatoma line from rat); test: Toxicity against HF-II-E; type: cell-based
# U87 = test: Proliferation EC50, U87; type: cell-based, human; settings: U87, EC50 comparison
# [7] = test system: RAW (a virally-transformed mouse macrophage line); test: Toxicity against RAW; type: cell-based
# [8] = read-out: EC50 in HEK293T cells, HEK293T, 5 most potent compounds
# [9] = Homo sapiens, HEK-293T, 48 h, read-out: EC50 in HEK293T
# [10] = read-out: EC50 in HEK293T, HEK293T, proliferation over 2 days, AlamarBlue
# [11] = Homo sapiens, HEK-293T, read-out: EC50 in HEK293T cells
smiles,measurement,setting,value
"C[C@@H]1O[C@@H](O[C@H]2CC[C@@]3(CO)[C@H](CC[C@@H]4[C@@H]3CC[C@]3(C)[C@@H](C5=CC(=O)OC5)CC[C@]43O)C2)[C@H](O)[C@H](O)[C@H]1O [79a, cannogenol-L-α-rhamnoside]",toxicity against NIH-3T3,NIH-3T3,nontoxic
same,toxicity to NIH-3T3,NIH-3T3,none of which were toxic to NIH-3T3
same,EC50,NIH-3T3,> 3 µM
same,caspase-3 activation,caspase-3 activation,did not upregulate
same,γ-H2AX upregulation,γ-H2AX [1],upregulated significantly
same,caspase-3 upregulation,caspase-3,Little upregulation
same,EC50,MDA-MB-231,0.111 µM
same,concentrations of broad anticancer activity,cancer cell lines,10 to 100 nM
same,toxicity against MEF,[2],nontoxic
same,γ-H2AX upregulation (DNA-damage response),γ-H2AX [3],did not upregulate
same,fold more potent than 81 and digoxin 82,HEK293T; HEK293T,2–3 fold
same,EC50,HEK293T; [8],< 0.1 µM
"CN[C@@H]1C[C@H]2O[C@@](C)([C@@H]1OC)n1c3ccccc3c3c4c(c5c6ccccc6n2c5c31)C(=O)NC4 [Staurosporine, reference compound]",γ-H2AX upregulation,γ-H2AX [1],upregulated
same,caspase-3 upregulation,caspase-3,upregulated
"Cc1c2oc3c(C)ccc(C(=O)N[C@@H]4C(=O)N[C@H](C(C)C)C(=O)N5CCC[C@H]5C(=O)N(C)CC(=O)N(C)[C@@H](C(C)C)C(=O)O[C@@H]4C)c3nc-2c(C(=O)N[C@@H]2C(=O)N[C@H](C(C)C)C(=O)N3CCC[C@H]3C(=O)N(C)CC(=O)N(C)[C@@H](C(C)C)C(=O)O[C@@H]2C)c(N)c1=O [actinomycin D] (I: T[dV]P[Sar][NMeV] / II: T[dV]P[Sar][NMeV]; ester I:1-I:C, II:1-II:C; linker I:N-II:N via Actinocin(9to1))",EC50,HEK293T; [9],0.002 µM
C[C@H]1CCC/C=C/[C@@H]2C[C@H](O)C[C@H]2[C@H](O)/C=C/C(=O)O1 [brefeldin A],EC50,HEK293T; [9],0.2 µM
"C[C@]12C[C@@H](O)[C@H]3[C@@H](CC[C@]4(O)C[C@@H](O)C[C@@H](O)[C@]34CO)[C@@]1(O)CC[C@@H]2C1=CC(=O)OC1 [compound 1, ouabagenin]",toxicity to NIH-3T3,NIH-3T3,none of which were toxic to NIH-3T3
same,effect against HFF1,[4],effective
same,EC50,HEK293T; [10],< 1 µM
"C[C@@H]1O[C@@H](O[C@H]2C[C@@H](O)[C@]3(CO)[C@H]4[C@H](O)C[C@]5(C)[C@@H](C6=CC(=O)OC6)CC[C@]5(O)[C@@H]4CC[C@]3(O)C2)[C@H](O)[C@H](O)[C@H]1O [compound 2, ouabain]",toxicity to NIH-3T3,NIH-3T3,none of which were toxic to NIH-3T3
same,effect against HFF1,[4],effective
same,EC50,HEK293T; [9],< 1 µM
"C[C@]12CC[C@H]3[C@@H](CC[C@@H]4C[C@@H](O)CC[C@@]43CO)[C@@]1(O)CC[C@@H]2C1=CC(=O)OC1 [compound 5, cannogenol]",activity against NIH-3T3 in proliferation screen,"NIH-3T3; 2 µM, 2 days",activity against every line except NIH-3T3
same,activity in proliferation screen,[5]; 0.6 µM,affecting most lines
same,activity in proliferation screen,[5]; 2 µM,active
same,EC50,HEK293T; [10],~1 µM
"C[C@]12CC[C@H](O)C[C@H]1CC[C@@H]1[C@@H]2CC[C@]2(C)[C@@H](C3=CC(=O)OC3)CC[C@]12O [compound 80, digitoxigenin, reference compound]",toxicity to NIH-3T3,NIH-3T3,none of which were toxic to NIH-3T3
same,EC50,HEK293T; [9],< 1 µM
"C[C@H]1O[C@@H](O[C@H]2[C@@H](O)C[C@H](O[C@H]3[C@@H](O)C[C@H](O[C@H]4CC[C@@]5(C)[C@H](CC[C@@H]6[C@@H]5CC[C@]5(C)[C@@H](C7=CC(=O)OC7)CC[C@]65O)C4)O[C@@H]3C)O[C@@H]2C)C[C@H](O)[C@@H]1O [compound 81, digitoxin]",toxicity to NIH-3T3,NIH-3T3,none of which were toxic to NIH-3T3
same,effect against HFF1,[4],effective
same,EC50,HEK293T; [9],< 1 µM
same,EC50,HEK293T; [11],< 0.1 µM
"C[C@H]1O[C@@H](O[C@H]2[C@@H](O)C[C@H](O[C@H]3[C@@H](O)C[C@H](O[C@H]4CC[C@@]5(C)[C@H](CC[C@@H]6[C@@H]5C[C@@H](O)[C@]5(C)[C@@H](C7=CC(=O)OC7)CC[C@]65O)C4)O[C@@H]3C)O[C@@H]2C)C[C@H](O)[C@@H]1O [compound 82, digoxin]",toxicity to NIH-3T3,NIH-3T3,none of which were toxic to NIH-3T3
same,EC50,HEK293T; [9],< 1 µM
same,EC50,HEK293T; [11],< 0.1 µM
"C[C@@H]1O[C@H](O[C@H]2CC[C@]3(CO)[C@H]4CC[C@]5(C)[C@@H](C6=CC(=O)OC6)CC[C@]5(O)[C@@H]4CC[C@]3(O)C2)[C@H](O)[C@H](O)[C@H]1O [compound 92, strophanthidol-L-α-rhamnoside]",toxicity against NIH-3T3,NIH-3T3,nontoxic
same,EC50,NIH-3T3,> 3 µM
same,caspase-3 activation,caspase-3 activation,did not upregulate
same,γ-H2AX upregulation,γ-H2AX [1],upregulated significantly
same,caspase-3 upregulation,caspase-3,Little upregulation
same,fold more potent than 79a,MDA-MB-231,3–4 fold
same,EC50,MDA-MB-231,0.038 µM
same,concentrations of broad anticancer activity,cancer cell lines,10 to 100 nM
same,fold more potent than 79a,HEPG2,3–4 fold
same,toxicity against MEF,[2],nontoxic
same,γ-H2AX upregulation (DNA-damage response),γ-H2AX [3],did not upregulate
same,fold more potent than 81 and digoxin 82,HEK293T; HEK293T,2–3 fold
same,EC50,HEK293T; [8],< 0.1 µM
same,effect against HF-II-E,[6],ineffective
same,fold more potent than 79a,U87,3–4 fold
"C[C@@H]1O[C@@H](O[C@H]2CC[C@@]3(C)[C@H](CC[C@@H]4[C@@H]3CC[C@]3(C)[C@@H](C5=CC(=O)OC5)CC[C@]43O)C2)[C@H](O)[C@H](O)[C@H]1O [compound 97, digitoxigenin-L-α-rhamnoside]",toxicity against NIH-3T3,NIH-3T3,nontoxic
same,EC50,NIH-3T3,> 3 µM
same,caspase-3 activation,caspase-3 activation,did not upregulate
same,fold more potent than 79a,MDA-MB-231,3–4 fold
same,EC50,MDA-MB-231,0.042 µM
same,concentrations of broad anticancer activity,cancer cell lines,10 to 100 nM
same,fold more potent than 79a,HEPG2,3–4 fold
same,toxicity against MEF,[2],nontoxic
same,effect against RAW,[7],ineffective
same,γ-H2AX upregulation (DNA-damage response),γ-H2AX [3],did not upregulate
same,fold more potent than 81 and digoxin 82,HEK293T; HEK293T,2–3 fold
same,EC50,HEK293T; [8],< 0.1 µM
same,effect against HF-II-E,[6],ineffective
same,fold more potent than 79a,U87,3–4 fold
"CO[C@@]12[C@H](COC(N)=O)C3=C(C(=O)C(C)=C(N)C3=O)N1C[C@@H]1N[C@@H]12 [mitomycin C, reference compound]",caspase-3 activation,caspase-3 activation,Caspase-3-uregulation only in NIH-3T3
same,γ-H2AX upregulation (DNA-damage response),γ-H2AX [3],DDR-upregulation
same,EC50,HEK293T; [9],4 µM
